From ChEMBL document CHEMBL4038304, “Chiral Indolylarylsulfone Non-Nucleoside Reverse Transcriptase Inhibitors as New Potent and Broad Spectrum Anti-HIV-1 Agents” (J Med Chem, 2017)

Experiments:
[1] = Inhibition of HIV1 reverse transcriptase p66 K103N/[…] double mutant associated RNA dependent DNA polymerase activity expressed in Escherichia coli assessed as reduction in [3H]dTTP incorporation using poly(rA)/oligo(dT) as template/primer by scintillation counting analysis; set-up: species or system Human immunodeficiency virus 1
[2] = target: Human immunodeficiency virus type 1 reverse transcriptase (Human immunodeficiency virus 1, UniProt Q72547, Y181I); test: Inhibition of HIV1 reverse transcriptase p66 Y181I mutant associated RNA dependent DNA polymerase activity expressed in Escherichia coli assessed as reduction in [3H]dTTP incorporation using poly(rA)/oligo(dT) as template/primer by scintillation counting analysis
[3] = test system: Human immunodeficiency virus 1; test: Antiviral activity against HIV1 harboring reverse transcriptase Y188L mutant infected in human […] cells assessed as protection against virus-induced cytopathic effect measured on day 5 post infection by MTT assay; format: functional, cell-based; details: Human immunodeficiency virus 1, 120 h
[4] = test system: Human immunodeficiency virus 1; test: Antiviral activity against HIV1 harboring reverse transcriptase K103N mutant infected in human […] cells assessed as protection against virus-induced cytopathic effect measured on day 5 post infection by MTT assay; format: functional, cell-based; details: Human immunodeficiency virus 1, 120 h
[5] = test system: Human immunodeficiency virus 1; test: Ratio of EC50 for HIV-1 harboring reverse transcriptase Y181C mutant infected in human MT4 cells to EC50 for HIV1 NL4-3 infected in human MT4 cells; format: functional
Method in brief: (§1)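 Fold change calculated as EC50 against the stated resistant mutant HIV-1 strain divided by EC50 against wild-type NL4-3. Both EC50s come from MTT read-out of virus-induced death in MT-4 cells, mean of two to three independent experiments each in triplicate.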

[6] = test system: Human immunodeficiency virus 1; test: Antiviral activity against HIV1 harboring reverse transcriptase Y181C mutant infected in human […] cells assessed as protection against virus-induced cytopathic effect measured on day 5 post infection by MTT assay; format: functional, cell-based; details: Human immunodeficiency virus 1, 120 h
[7] = target: Human immunodeficiency virus type 1 reverse transcriptase (Human immunodeficiency virus 1, UniProt Q72547); test: Inhibition of HIV1 NL4-3 reverse transcriptase His-tagged p66/p51 associated RNA dependent DNA polymerase activity expressed in Escherichia coli assessed as reduction in [3H]dTTP incorporation using poly(rA)/oligo(dT) as template/primer by scintillation counting analysis
[8] = test system: Human immunodeficiency virus 1; test: Ratio of EC50 for HIV-1 harboring reverse transcriptase K103N/[…] double mutant infected in human MT4 cells to EC50 for HIV1 NL4-3 infected in human MT4 cells; format: functional; method in brief: as §1
[9] = test system: Human immunodeficiency virus 1; test: Ratio of EC50 for HIV-1 harboring reverse transcriptase Y188L mutant infected in human MT4 cells to EC50 for HIV1 NL4-3 infected in human MT4 cells; format: functional; method in brief: as §1
[10] = test system: Human immunodeficiency virus 1; test: Ratio of EC50 for HIV-1 harboring reverse transcriptase K103N mutant infected in human MT4 cells to EC50 for HIV1 NL4-3 infected in human MT4 cells; format: functional; method in brief: as §1
[11] = Selectivity index, ratio of CC50 for human MT4 cells to EC50 for HIV1 NL4-3 infected in human MT4 cells; format: toxicity, cell-based; details: read-out: Ratio CC50/EC50
Method in brief: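 SI computed as CC50/EC50, using the MTT-based CC50 in uninfected MT-4 cells and the MTT-based EC50 against HIV-1 NL4-3-induced cell death in MT-4 cells. Experiments were run in triplicate, two to three times.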

[12] = test system: Human immunodeficiency virus 1; test: Antiviral activity against HIV1 harboring reverse transcriptase K103N /[…] double mutant infected in human […] cells assessed as protection against virus-induced cytopathic effect measured on day 5 post infection by MTT assay; format: functional, cell-based; details: Human immunodeficiency virus 1, 120 h
[13] = target: Human immunodeficiency virus type 1 reverse transcriptase (Human immunodeficiency virus 1, UniProt Q72547, K103N); test: Inhibition of HIV1 reverse transcriptase p66 K103N mutant associated RNA dependent DNA polymerase activity expressed in Escherichia coli assessed as reduction in [3H]dTTP incorporation using poly(rA)/oligo(dT) as template/primer by scintillation counting analysis
[14] = Cytotoxicity against human MT4 cells assessed as cell viability by MTT assay; format: cell-based
Method in brief: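 Uninfected MT-4 cells scored for viability by MTT. […] Values are means of two to three independent experiments, each run in triplicate.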

[15] = test system: Human immunodeficiency virus 1; test: Antiviral activity against HIV1 NL4-3 infected in human […] cells assessed as protection against virus-induced cytopathic effect measured on day 5 post infection by MTT assay; format: functional, cell-based; details: Human immunodeficiency virus 1, NL4-3, 120 h
Method in brief: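 Values are means of two to three independent experiments, each run in triplicate. The lowest detectable concentration is reported where activity fell below the assay limit.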

Compound | IC50 [1] | IC50 [2] | EC50 [3] | EC50 [4] | Ratio EC50 [5] | EC50 [6] | IC50 [7] | Ratio EC50 [8] | Ratio EC50 [9] | Ratio EC50 [10] | selectivity ratio [11] | EC50 [12] | IC50 [13] | CC50 [14] | EC50 [15]
Cc1cc(C)cc(S(=O)(=O)c2c(C(=O)NCc3cccc(N)c3)[nH]c3ccc(Cl)cc23)c1 | 35 nM | 64 nM | 24 nM | 0.7 nM | 1 | 0.7 nM | 41 nM | 123 | 34 | 1 | > 76300 | 86 nM | 66 nM | > 53400 nM | 0.7 nM
Cc1cc(C)cc(S(=O)(=O)c2c(C(=O)NCc3ccc4nc(N)[nH]c4c3)[nH]c3ccc(Cl)cc23)c1 | 470 nM | 284 nM |  | 18 nM | 132 | 79 nM | 278 nM | >9810 |  | 30 | > 9810 | > 5890 nM | 183 nM | 5890 nM | 0.6 nM
Cc1cc(C)cc(S(=O)(=O)c2c(C(=O)N[C@@H](C)C(=O)N[C@H](C)c3ccncc3)[nH]c3ccc(Cl)cc23)c1 | 490 nM | 1700 nM | 742 nM | 0.6 nM |  | 0.6 nM | 610 nM |  |  |  |  | 1260 nM | 300 nM |  | 0.6 nM
Cc1cc(C)cc(S(=O)(=O)c2c(C(=O)NCC(=O)NCc3ccco3)[nH]c3ccc(Cl)cc23)c1 | 586 nM | 461 nM | 1120 nM | 60 nM |  | < 0.6 nM | 145 nM | >26477 | >1600 | >86 | > 83400 | 18500 nM | 538 nM | > 50000 nM | 0.6 nM
Cc1cc(C)cc(S(=O)(=O)c2c(C(=O)NCC(=O)NCCn3c(C)cnc3[N+](=O)[O-])[nH]c3ccc(Cl)cc23)c1 |  |  | 2320 nM | 279 nM | 85 | 17 nM |  | 23285 | 11605 | 1395 | 144000 | 4680 nM |  | 24500 nM | 0.2 nM
Cc1cc(C)cc(S(=O)(=O)c2c(C(=O)NC(C)C(=O)NCc3ccncn3)[nH]c3ccc(Cl)cc23)c1 (racemic) |  |  | 760 nM | 0.6 nM | 1 | 0.6 nM |  | >1330 | >1267 | 1 | > 46800 | 798 nM |  | 28100 nM | 0.6 nM
Cc1cc(C)cc(S(=O)(=O)c2c(C(=O)NC(C)c3ccccc3F)[nH]c3ccc(Cl)cc23)c1 (racemic) |  |  | 969 nM | 0.7 nM | >147 | 103 nM |  | >5656 | >1384 | 1 | > 73600 | 3960 nM |  | > 51500 nM | 0.7 nM
Cc1cc(C)cc(S(=O)(=O)c2c(C(=O)N[C@H](C)C(=O)N[C@H](C)c3ccncc3)[nH]c3ccc(Cl)cc23)c1 | 13800 nM | 5790 nM | > 27000 nM | 1210 nM |  | 1170 nM | 410 nM |  |  |  |  | > 27000 nM | 23700 nM |  | 3.8 nM
Cc1cc(C)cc(S(=O)(=O)c2c(C(=O)NC(C)C(=O)NC(C)c3ccccc3)[nH]c3ccc(Cl)cc23)c1 (racemic) |  |  | 3790 nM | 1.9 nM | 283 | 167 nM |  | 42149 | 6427 | 3.2 | > 36900 | 24900 nM |  | 21700 nM | 0.6 nM
Cc1cc(C)cc(S(=O)(=O)c2c(C(=O)NCC(=O)NCc3ccccc3F)[nH]c3ccc(Cl)cc23)c1 |  |  | 6160 nM | 1330 nM | 1.9 | 1.3 nM |  | >72248 | 10258 | 1894 | > 78900 | > 47300 nM |  | > 47300 nM | 0.6 nM
